Screening results from PubChem.
NALP3 yeast inh: inhibitors of NALP3 inflammasome in yeast; hit rate 0.39% among 330,000; Yeast reconstituted NLRP3/ASC/caspase-1, beta-gal luminescence, 24 h; inhibition, % at 10 µM; AID 2825;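 active means inhibition of 50% or more; inactive means inhibition below 50%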
CSC inhib: blocks cancer stem cells; hit rate 1.1% among 300,000; inhibition, % at 7.5 µM; cancer stem cell-like cells viability, luminescence; AID 2717; in the data active means inhibition above about 75%; inconclusive means no clear call, values can overlap the other calls; tested in HMLE shEcad cells
Mdm2 MdmX PPI: human Mdm2/MdmX binding inhibition | SaOS-2 split-luciferase Mdm2/MdmX complementation, luminescence | inhibition, % at 8 µM | hit rate 3% among 330,000 | AID 485346 | O15151+Q00987;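 active means inhibition of at least 50% at 8 µM in the primary screen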
Target sequence (O15151 whole entry, looked up): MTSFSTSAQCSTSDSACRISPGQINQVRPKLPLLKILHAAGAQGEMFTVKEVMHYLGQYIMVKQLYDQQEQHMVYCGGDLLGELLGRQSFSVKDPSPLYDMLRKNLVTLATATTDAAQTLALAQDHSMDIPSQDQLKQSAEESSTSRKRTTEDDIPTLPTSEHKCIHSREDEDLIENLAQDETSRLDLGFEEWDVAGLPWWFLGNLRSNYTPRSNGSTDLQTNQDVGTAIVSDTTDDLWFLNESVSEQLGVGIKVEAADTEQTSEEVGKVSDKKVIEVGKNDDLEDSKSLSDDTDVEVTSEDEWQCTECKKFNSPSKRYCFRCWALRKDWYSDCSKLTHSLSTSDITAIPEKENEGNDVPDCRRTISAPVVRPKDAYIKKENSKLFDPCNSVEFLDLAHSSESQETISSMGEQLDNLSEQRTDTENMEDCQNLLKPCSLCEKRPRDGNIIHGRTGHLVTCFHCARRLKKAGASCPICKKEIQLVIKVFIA
Target sequence (Q00987 whole entry, looked up): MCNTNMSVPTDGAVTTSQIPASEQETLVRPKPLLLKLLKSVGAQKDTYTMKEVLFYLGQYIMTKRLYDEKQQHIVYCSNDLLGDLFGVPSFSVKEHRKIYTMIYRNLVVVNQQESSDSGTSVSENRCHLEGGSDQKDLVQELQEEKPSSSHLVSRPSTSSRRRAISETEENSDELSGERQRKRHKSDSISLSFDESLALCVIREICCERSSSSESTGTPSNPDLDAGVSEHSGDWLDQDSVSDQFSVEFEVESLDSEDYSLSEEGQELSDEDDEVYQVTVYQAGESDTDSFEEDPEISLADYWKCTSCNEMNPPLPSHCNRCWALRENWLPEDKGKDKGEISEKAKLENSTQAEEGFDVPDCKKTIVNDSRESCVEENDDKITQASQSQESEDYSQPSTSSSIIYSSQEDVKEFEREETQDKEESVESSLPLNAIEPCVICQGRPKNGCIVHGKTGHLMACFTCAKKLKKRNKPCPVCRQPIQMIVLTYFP
Beta cell apopt: beta cell apoptosis inhibition. INS-1E cytokine-induced death, ATP luminescence, 48 h; percent of positive-control rescue, neutral wells zero. protection from apoptosis, % (no concentration beside the values). hit rate 0.8% among 300,000. AID 435005;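 active means Every replicate reaches about 75%, or at least half do and their mean reaches it too, limit read from the data; inconclusive means At least half of replicates reach the limit but their mean does not; inactive means Under half of replicates reach the limit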;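 further: higher means more ATP so stronger rescue from cytokine killing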
T cruzi repl: blocks replication of Trypanosoma cruzi; hit rate 1.4% among 300,000; T. cruzi beta-gal in NIH3T3, luminescence, 90 h; inhibition, % (no concentration beside the values); AID 1885;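 active means mean inhibition across valid replicates above about 55%, limit read from the data; inconclusive means mean below that limit but half or more replicates reach it; inactive means mean below it, under half of replicates reach it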;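 further: signal also drops with host cell toxicity which is not excluded here; higher percent means less beta-gal luminescence so fewer parasites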
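Read-out: Parasite load inhibition, % | Test system: Mouse NIH/3T3 fibroblasts infected with β-gal-expressing T. cruzi Tulahuen C4 | Amount: 5,000 cells/well | Medium: DMEM, 2% fetal bovine serum | Signal: GalScreen β-gal luminescence, detergent lysis, 60 min | Timing: 3 h attach, ≥90 h co-culture | Also added: Tulahuen C4 trypomastigotes, 5000/well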
Calb FLC: affects C. albicans growth with fluconazole; C. albicans CaCi-2 + fluconazole, Alamar Blue growth, 48 h; growth inhibition, % (concentration not given with the values); hit rate 0.57% among 300,000; AID 1979;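 active means growth inhibition above about 58% in most replicates, limit read from the data, passing the limit was not always enough; inconclusive means exactly half the replicates above a set limit; inactive means most replicates below a set limit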;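 further: all wells also contain fluconazole at 8 µg/ml as a sub-toxic cotreatment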
NALP3 yeast conf: NALP3 inhibition confirmation in yeast; shares compounds with NALP3 yeast inh; yeast expressing human NALP3, luminescence; inhibition, % at 10 µM; hit rate 81% among 1,300; AID 435006; in the data active means inhibition above about 48%
Casp1-ASC yeast: active in yeast caspase-1-ASC counter-screen for NALP3 inhibitors; shares compounds with NALP3 yeast inh; inhibition, % at 10 µM; hit rate 66% among 1,000; yeast expressing Caspase-1-ASC, luminescence counter screen
NALP3 retest: yeast NALP3 inhibition, confirmed on retest; shares compounds with NALP3 yeast inh; yeast expressing human NALP3, luminescence read-out; inhibition, % at 10 µM; hit rate 53% among 1,000; AID 488794
Hits are given with their value; . = inactive; ? = inconclusive; / = no result shown. An excerpt weighted towards active compounds, which were near 5.3% of everything screened. Unless noted, no stated cut-off is given here; in the data, active means inhibition above about 50%; inactive means the rest.

SMILES	NALP3 yeast inh	CSC inhib	Mdm2 MdmX PPI	Beta cell apopt	T cruzi repl	Calb FLC	NALP3 yeast conf	Casp1-ASC yeast	NALP3 retest
CC(NC(=O)CCc1nc2cc(S(=O)(=O)N3CCOCC3)ccc2n1C)c1ccc(S(N)(=O)=O)cc1 (stereo not given)	.	.	.	.	.	.	/	/	/
Nc1ncc(Br)cc1S(=O)(=O)N1CCCCCC1	52.7	.	.	.	.	.	59.0	56.0	.
NCCc1nnc(SCc2ccccc2Cl)o1	72.8	.	.	.	.	.	73.4	70.4	71.5
CCCN1CCC(=NNC(=O)CSc2cc(C)c(Br)cc2C)CC1	.	.	.	.	.	.	/	/	/
CC1=NN(C(=O)c2ccc(C)cc2)C(O)(C(F)(F)OC(F)(F)F)C1 (stereo not given)	53.2	.	.	.	.	.	54.0	.	.
O=C1CS/C(=C/C(=O)c2cccc(Cl)c2)N1	66.0	.	.	.	.	.	72.3	53.5	58.9
CCOc1ccc(C(=O)NC(=S)Nc2cc(C)ccn2)cc1[N+](=O)[O-]	.	.	.	.	.	.	/	/	/
O=C1N=c2ccccc2=C1c1sc(=S)n(NC(=O)c2ccccc2)c1O	.	.	.	.	.	.	/	/	/
NCCc1nnc(SCC(=O)Nc2ccc(Br)cc2)o1	58.2	.	.	.	.	.	70.2	53.3	.
CCn1c(-c2cc(-c3ccc(OC(C)C)cc3)nc3ccccc23)n[nH]c1=S	54.3	.	.	.	.	.	.	/	/
COc1cc2c(cc1OC)C(C)N(C(=O)Nc1cc(C)cc(C)c1)CC2 (stereo not given)	.	/	.	/	.	.	/	/	/
COc1ccc(NC(=S)N/N=C/c2cccn2Cc2ccccc2F)cc1	.	.	.	.	.	.	/	/	/
CS(=O)(=O)c1cccc(-c2nnc(NC(=O)C3=COCCO3)o2)c1	.	.	.	/	.	.	/	/	/
COc1ccc2nc(N3C(=O)CNC3=S)sc2c1	66.7	.	.	/	.	.	.	/	/
O=C(CSC(=S)N1CCCCC1)c1ccccc1	60.2	.	.	.	.	.	73.5	69.7	55.8
FC(F)(F)c1cccc(N2CCc3cn[nH]c32)c1	97.0	.	.	.	.	?	99.2	98.8	97.4
O=C(Nc1ccccn1)Nc1ccccc1Cl	66.4	.	.	.	.	.	72.3	61.0	.
C/C(=N\NC(=S)NCc1ccccc1)c1ccc2ccccc2c1OC(F)F	56.1	.	.	.	.	.	.	/	/
CC1(C)c2ccccc2-n2c1cc1oc(=O)cc(O)c1c2=O	76.1	.	.	.	.	.	80.0	66.8	72.2
Cn1c(=O)c2c(nc(CN3CCC(C(N)=O)CC3)n2Cc2c(F)cccc2Cl)n(C)c1=O	.	.	.	.	.	.	/	/	/
COC(=O)Nc1ccc(SCC(=O)c2cccc([N+](=O)[O-])c2)cc1	54.1	.	.	.	.	.	62.8	58.2	.
Cc1ccc2nc(NC(=O)Cc3cccs3)sc2c1	52.1	.	.	.	.	.	63.3	50.8	53.3
Cc1onc(-c2ccccc2)c1C(=O)c1c[nH]c(C(=O)NCc2ccccn2)c1	.	/	.	/	.	.	/	/	/
CN1C(=O)c2cccc(NC(=O)Cc3ccccc3)c2C1=O	50.1	.	.	.	.	.	49.9	60.1	.
Cc1ccc2nc(N3C(=O)CNC3=S)sc2c1	80.6	.	.	.	.	.	61.1	87.4	82.6
SMILES	NALP3 yeast inh	CSC inhib	Mdm2 MdmX PPI	Beta cell apopt	T cruzi repl	Calb FLC	NALP3 yeast conf	Casp1-ASC yeast	NALP3 retest
COc1ccc(Cc2nnc(NC(=O)Nc3ccc(C)cc3)s2)cc1OC	.	.	.	.	.	.	/	/	/
COc1ccc2sc(N(CCN(C)C)C(=O)c3cc(Cl)sc3Cl)nc2c1	.	.	.	.	.	.	/	/	/
Cc1ccc(NC(=O)COC(=O)C2CCC(=O)N2)c([N+](=O)[O-])c1 (stereo not given)	.	.	.	.	.	.	/	/	/
O=S(=O)(c1cnc(Cl)c(Br)c1)N1CCCCCC1	52.8	.	.	.	.	.	55.4	.	.
CCN(CC)CCCN(C(=O)c1ccco1)c1nc(-c2ccc(Cl)cc2)cs1	51.1	.	.	.	58.8	.	54.3	.	.
CC(C)Cn1c(N)c(C(=O)COC(=O)c2ccc(O)cc2O)c(=O)n(C)c1=O	.	.	.	.	.	.	/	/	/
O=C(NC1CCCCC1)c1noc2c1CCCCC2	50.8	.	.	.	.	.	67.0	54.4	.
CCOc1ccccc1NC(=O)Cc1coc2ccc(C)cc12	63.1	.	.	.	.	.	75.5	65.3	54.8
COc1ccc(N(CC(=O)N2CCc3ccccc32)S(=O)(=O)c2c(C)nn(C)c2C)cc1	.	.	.	.	.	.	/	/	/
Cc1ccc(C(=O)/C=C2/NC(=O)CS2)cc1	60.9	.	.	.	.	.	66.9	52.0	53.7
COC(=O)c1c(-c2ccc(C)cc2)csc1NC(=S)NC(=O)c1cc(OC)cc(OC)c1	.	.	.	.	.	.	/	/	/
O=[N+]([O-])c1ccc(N2CCCC2)cc1N1CCCC1	58.2	.	.	/	.	.	52.5	63.3	52.6
CN(C)C(=O)c1ccc(Oc2ccc(C(=O)N(C)C)cc2)cc1	.	.	.	.	.	.	/	/	/
CCOC(=O)c1ccccc1N1C(=O)CSC1=S	54.2	.	.	.	.	.	.	.	.
CCN(CC)C(=O)[C@H]1CC(CC(=O)NCc2cccc(C(F)(F)F)c2)C(=O)N2CCc3c([nH]c4ccc(OC)cc34)[C@]12C (stereo not given in full)	/	/	.	/	/	/	/	/	/
CCCn1nc(CC(=O)OCC)c2ccccc2c1=O	.	.	.	.	.	.	/	/	/
Clc1ccc2nc(CSc3nc4ccccc4o3)cn2c1	56.7	.	.	.	.	.	72.8	68.6	60.4
Cc1nn(C)cc1/C=N/NC(=S)Nc1ccc(Cl)cc1Cl	.	.	.	.	.	.	/	/	/
O=C(Nc1cc2ccccc2oc1=O)c1ccccc1	60.0	.	.	.	.	.	72.5	51.2	52.8
Cc1nc(-n2nnc(CO)c2CO)nc2c1CCC2	.	.	.	.	.	.	/	/	/
COc1ccc(-c2[nH]c(-c3ccc4c(c3)OCO4)nc2-c2ccccc2)cc1	.	.	.	.	.	.	/	/	/
CCOC(=O)c1ccc2c(c1)nc(COc1ccc(OC)cc1)n2CC	60.6	/	.	/	.	.	61.3	.	.
CCCNC(=O)c1cc2cc([N+](=O)[O-])ccc2s1	52.4	.	.	.	.	.	.	.	.
CC(C)(C)c1ccc(C(=O)NNc2cc(N3CCOCC3)nc(N3CCOCC3)n2)cc1	.	.	.	.	.	.	/	/	/
C/C(=N\NC(=S)Nc1cccc(C)c1)c1ccco1	52.7	.	.	.	76.9	.	.	/	/
CC(=O)Oc1cc2oc(=O)cc(C)c2cc1Cl	.	.	.	.	.	.	/	/	/
COc1ccc(S(=O)(=O)N2CCCCCC2)cc1C(=O)OCC(=O)NC(N)=O	.	.	.	/	.	.	/	/	/
Cc1ccc2nc(C(C)O)[nH]c2c1 (stereo not given)	.	.	.	.	.	.	/	/	/
